# Test results as given in ChEMBL document CHEMBL1154014, “Discovery of a novel class of 2-mercaptohexanoic acid derivatives as highly active PPARalpha agonists” (Bioorg Med Chem Lett, 2009).
# Active and inactive are the calls of the source. No cut-off for these calls is given here.
# Legend:
# [1] = target: T1, Peroxisome proliferator-activated receptor gamma (Homo sapiens) (UniProt P37231); assay: Agonist activity at human PPARgamma expressed in african green monkey COS7 cells at 1 uM by Gal4 transactivation assay relative to pioglitazone; format: functional, cell-based; settings: COS-7
# T1 sequence (whole entry): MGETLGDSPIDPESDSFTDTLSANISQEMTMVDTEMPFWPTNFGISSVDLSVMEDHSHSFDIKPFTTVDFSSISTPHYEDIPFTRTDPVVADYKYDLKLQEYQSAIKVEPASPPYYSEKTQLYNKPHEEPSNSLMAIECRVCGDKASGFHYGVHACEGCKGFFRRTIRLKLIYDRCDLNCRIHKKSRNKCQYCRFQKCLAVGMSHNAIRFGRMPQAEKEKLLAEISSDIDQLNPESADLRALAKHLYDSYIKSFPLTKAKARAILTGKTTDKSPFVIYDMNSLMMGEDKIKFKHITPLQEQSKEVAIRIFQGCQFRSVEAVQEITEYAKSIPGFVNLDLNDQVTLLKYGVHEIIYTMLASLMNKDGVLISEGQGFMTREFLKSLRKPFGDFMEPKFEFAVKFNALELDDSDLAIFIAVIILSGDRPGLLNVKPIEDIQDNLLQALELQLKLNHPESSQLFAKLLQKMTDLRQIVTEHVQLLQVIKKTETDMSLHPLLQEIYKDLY
# [2] = target: T2, Peroxisome proliferator-activated receptor delta (Homo sapiens) (UniProt Q03181); assay: Agonist activity at human PPARbeta expressed in african green monkey COS7 cells at 10 uM by Gal4 transactivation assay; format: functional, cell-based; settings: COS-7
# T2 sequence (whole entry): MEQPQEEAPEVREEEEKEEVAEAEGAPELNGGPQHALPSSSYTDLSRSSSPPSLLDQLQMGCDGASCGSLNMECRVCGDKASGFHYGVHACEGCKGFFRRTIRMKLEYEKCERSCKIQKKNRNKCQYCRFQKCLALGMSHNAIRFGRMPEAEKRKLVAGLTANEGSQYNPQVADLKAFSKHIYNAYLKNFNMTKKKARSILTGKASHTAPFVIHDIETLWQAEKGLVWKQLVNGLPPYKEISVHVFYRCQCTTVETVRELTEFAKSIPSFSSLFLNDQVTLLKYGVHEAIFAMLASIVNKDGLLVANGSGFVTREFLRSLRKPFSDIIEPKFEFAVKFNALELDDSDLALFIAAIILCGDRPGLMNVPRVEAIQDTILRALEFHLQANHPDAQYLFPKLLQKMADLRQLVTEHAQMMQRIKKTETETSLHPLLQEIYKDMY
# [3] = target: T3, Peroxisome proliferator-activated receptor alpha (Homo sapiens) (UniProt Q07869); assay: Agonist activity at human PPARalpha expressed in african green monkey COS7 cells at 1 uM by Gal4 transactivation assay relative to GW-7647; format: functional, cell-based; settings: COS-7
# T3 sequence (whole entry): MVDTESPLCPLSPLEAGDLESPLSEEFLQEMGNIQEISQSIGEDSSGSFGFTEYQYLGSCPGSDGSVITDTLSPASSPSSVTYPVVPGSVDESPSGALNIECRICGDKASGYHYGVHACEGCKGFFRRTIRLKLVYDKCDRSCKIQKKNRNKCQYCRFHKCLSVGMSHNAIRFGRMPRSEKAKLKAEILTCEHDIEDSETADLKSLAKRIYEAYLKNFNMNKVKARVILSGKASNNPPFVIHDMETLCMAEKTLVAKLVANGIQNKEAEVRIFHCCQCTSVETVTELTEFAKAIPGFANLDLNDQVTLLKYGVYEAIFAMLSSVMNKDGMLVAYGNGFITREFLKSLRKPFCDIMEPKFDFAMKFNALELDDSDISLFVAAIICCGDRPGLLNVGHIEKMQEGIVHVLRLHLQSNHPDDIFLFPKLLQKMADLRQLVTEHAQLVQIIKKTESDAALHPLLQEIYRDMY
# [4] = target: T4, Peroxisome proliferator-activated receptor gamma (Homo sapiens, UniProt P37231); assay: Agonist activity at human PPARgamma expressed in african green monkey COS7 cells by Gal4 transactivation assay; format: functional, cell-based, COS-7
# T4 sequence (P37231 whole entry): T1 sequence (whole entry)
# Method in brief: (§1)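 COS7 cells were grown in DMEM with FCS, sodium pyruvate and penicillin/streptomycin at 37 °C, 5% CO2, and seeded at 30,000 cells/well the day before transfection. They were lipofected with pFR-Luc, pRL-SV40 and the Gal4-hPPAR-LBD plasmid of each subtype. After 5 h, cells received serum-free DMEM with 0.1% DMSO plus compound, incubated overnight, then Dual-Glo luciferase read-out. Triplicate wells, ≥3 independent experiments; EC50 from mean values.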
# [5] = target: T5, Peroxisome proliferator-activated receptor alpha (Homo sapiens, UniProt Q07869); assay: Agonist activity at human PPARalpha expressed in african green monkey COS7 cells by Gal4 transactivation assay; format: functional, cell-based, COS-7; method in brief: as §1
# T5 sequence (Q07869 whole entry): T3 sequence (whole entry)
# COS-7 = assay: Selectivity ratio of EC50 for human PPARgamma to EC50 for human PPARalpha expressed in african green monkey COS7 cells; format: cell-based
# [6] = target: T3, Peroxisome proliferator-activated receptor alpha (Homo sapiens); assay: Agonist activity at human PPARalpha expressed in african green monkey COS7 cells at 10 uM by Gal4 transactivation assay; format: functional, cell-based; settings: COS-7
# [7] = target: T1, Peroxisome proliferator-activated receptor gamma (Homo sapiens); assay: Agonist activity at human PPARgamma expressed in african green monkey COS7 cells at 10 uM by Gal4 transactivation assay; format: functional, cell-based; settings: COS-7
# [8] = target: T2, Peroxisome proliferator-activated receptor delta (Homo sapiens); assay: Agonist activity at human PPARbeta expressed in african green monkey COS7 cells at 10 uM by Gal4 transactivation assay relative to L165041; format: functional, cell-based; settings: COS-7
# [9] = target: T2, Peroxisome proliferator-activated receptor delta (Homo sapiens); assay: Agonist activity at human PPARbeta expressed in african green monkey COS7 cells at 1 uM by Gal4 transactivation assay relative to L165041; format: functional, cell-based; settings: COS-7
# [10] = target: T6, Peroxisome proliferator-activated receptor delta (Homo sapiens, UniProt Q03181); assay: Agonist activity at human PPARbeta expressed in african green monkey COS7 cells by Gal4 transactivation assay; format: functional, cell-based, COS-7; method in brief: as §1
# T6 sequence (Q03181 whole entry): T2 sequence (whole entry)
SMILES,Activity [1],Activity [2],Activity [3],EC50 [4],EC50 [5],Activity [6],Activity [7],Activity [8],Activity [9],EC50 [10],Ratio EC50 (COS-7)
CCCCC(Sc1ccc(OCCCOc2cccc(C(C)C)c2)cc1)C(=O)O (centres undefined),91%,inactive,98%,5.3 µM,0.15 µM,–,–,–,–,–,–
CCCCC(Sc1ccc(OCCCOc2cccc(C(F)(F)F)c2)cc1)C(=O)O (centres undefined),68%,inactive,75%,4.6 µM,0.025 µM,–,–,–,–,–,–
CCCC/C(=C\c1ccc(OCCCOc2cccc(C)c2C)cc1)C(=O)O,–,inactive,–,–,–,inactive,inactive,–,–,–,–
CCCCC(Sc1ccc(OCCCOc2ccc(Cl)c(C(F)(F)F)c2)cc1)C(=O)O (centres undefined),96%,inactive,65%,7.8 µM,0.39 µM,–,–,–,–,–,–
Cc1cccc(OCCCOc2ccc(CCC(=O)O)cc2)c1C,54%,–,63%,15.7 µM,13.8 µM,–,–,–,72%,11.2 µM,–
CCCCC(Sc1ccc(OCCCOc2ccccc2C(C)C)cc1)C(=O)O (centres undefined),92%,inactive,89%,4.1 µM,2 µM,–,–,–,–,–,–
CCCCC(Cc1ccc(OCCCOc2cccc(C)c2C)cc1)C(=O)O (centres undefined),120%,inactive,73%,4.2 µM,1.5 µM,–,–,–,–,–,–
CCCCC(Sc1ccc(OCCCOc2cccc3c2CCCC3)cc1)C(=O)O (centres undefined),107%,inactive,101%,8.1 µM,0.19 µM,–,–,–,–,–,–
CCCC[C@H](Sc1ccc(OCCCOc2cccc(C)c2C)cc1)C(=O)O,77%,inactive,94%,9.9 µM,1.7 µM,–,–,–,–,–,–

# More lines, main results first:
Activity [1],Activity [2],Activity [3],EC50 [4],EC50 [5],Activity [6],Activity [7],Activity [8],Activity [9],EC50 [10],SMILES,Ratio EC50 (COS-7)
49%,inactive,95%,1.3 µM,0.22 µM,–,–,–,–,–,CCCCC(Sc1ccc(OCCCOc2ccc3ncccc3c2)cc1)C(=O)O (centres undefined),6
108%,inactive,125%,0.54 µM,0.11 µM,–,–,–,–,–,CCCCC(Sc1ccc(OCCCOc2ccc(-c3ccccc3)cc2)cc1)C(=O)O (centres undefined),5
114%,inactive,64%,2.3 µM,0.25 µM,–,–,–,–,–,CCCCC(Sc1ccc(OCCCOc2ccccc2C)cc1)C(=O)O (centres undefined),–
61%,inactive,72%,3.5 µM,0.021 µM,–,–,–,–,–,CCCCC(Sc1ccc(OCCCOc2ccc(C)c(C)c2)cc1)C(=O)O (centres undefined),–
87%,–,91%,0.93 µM,0.085 µM,–,–,31%,–,–,CCCCC(Sc1ccc(OCCCOc2ccc(C)cc2)cc1)C(=O)O (centres undefined),–
96%,inactive,80%,3 µM,0.09 µM,–,–,–,–,–,CCCCC(Sc1ccc(OCCCOc2cccc(C)c2)cc1)C(=O)O (centres undefined),–
83%,inactive,76%,2.6 µM,0.29 µM,–,–,–,–,–,CCCCC(Sc1ccc(OCCCOc2ccccc2)cc1)C(=O)O (centres undefined),9
85%,inactive,92%,1.6 µM,0.55 µM,–,–,–,–,–,CCCCC(Sc1ccc(OCCCOc2ccccc2OC)cc1)C(=O)O (centres undefined),–
85%,inactive,85%,1.2 µM,0.049 µM,–,–,–,–,–,CCCCC(Sc1ccc(OCCCOc2cccc(OC)c2)cc1)C(=O)O (centres undefined),–
77%,–,81%,3.8 µM,0.6 µM,–,–,–,52%,1.4 µM,Cc1cccc(OCCCOc2ccc(SCC(=O)O)cc2)c1C,–
125%,inactive,115%,3.9 µM,0.011 µM,–,–,–,–,–,CCCC[C@@H](Sc1ccc(OCCCOc2cccc(C)c2C)cc1)C(=O)O,–
82%,inactive,113%,3 µM,0.056 µM,–,–,–,–,–,CCCCC(Sc1ccc(OCCCOc2cccc(C)c2C)cc1)C(=O)O (centres undefined),54
